Positions of bridges follow the written chain, without caps; N, C: chain ends. Non-standard residues stand in square brackets, D forms with d. Residues, ends and D or L forms follow the SMILES beside them. 2Pal = N[C@@H](Cc1ccccn1)C(=O)O
Assays:
Type in all cases: cell-based
[1] = biological target: T1, Sodium channel protein type 9 subunit alpha (Homo sapiens, UniProt Q15858); experiment: Inhibition of human Nav1.7 expressed in HEK293 cells assessed as inward peak current by ion-works quattro patch clamp electrophysiology method
[2] = biological target: T2, Sodium channel protein type 5 subunit alpha (Homo sapiens, UniProt Q14524); experiment: Inhibition of human Nav1.5 expressed in HEK293 cells assessed as inward peak current by ion-works quattro patch clamp electrophysiology method
Outline: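 Stable HEK293 line expressing human NaV1.5, recorded by population patch clamp on the IonWorks Quattro.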

[3] = biological target: T1, Sodium channel protein type 9 subunit alpha; experiment: Inhibition of human Nav1.7 expressed in HEK293 cells by whole cell patch clamp electrophysiology method
[4] = biological target: T2, Sodium channel protein type 5 subunit alpha; experiment: Inhibition of human Nav1.5 expressed in HEK293 cells by whole cell patch clamp electrophysiology method
Outline: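 Stable HEK293 line expressing human NaV1.5, recorded on the PatchXpress 7000A. Percent inhibition versus concentration was pooled from at least 10 cells, with two to three points per concentration. The pooled set was fitted with a four-parameter Hill equation to give a single IC50 curve.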

T2 sequence (Q14524 whole entry): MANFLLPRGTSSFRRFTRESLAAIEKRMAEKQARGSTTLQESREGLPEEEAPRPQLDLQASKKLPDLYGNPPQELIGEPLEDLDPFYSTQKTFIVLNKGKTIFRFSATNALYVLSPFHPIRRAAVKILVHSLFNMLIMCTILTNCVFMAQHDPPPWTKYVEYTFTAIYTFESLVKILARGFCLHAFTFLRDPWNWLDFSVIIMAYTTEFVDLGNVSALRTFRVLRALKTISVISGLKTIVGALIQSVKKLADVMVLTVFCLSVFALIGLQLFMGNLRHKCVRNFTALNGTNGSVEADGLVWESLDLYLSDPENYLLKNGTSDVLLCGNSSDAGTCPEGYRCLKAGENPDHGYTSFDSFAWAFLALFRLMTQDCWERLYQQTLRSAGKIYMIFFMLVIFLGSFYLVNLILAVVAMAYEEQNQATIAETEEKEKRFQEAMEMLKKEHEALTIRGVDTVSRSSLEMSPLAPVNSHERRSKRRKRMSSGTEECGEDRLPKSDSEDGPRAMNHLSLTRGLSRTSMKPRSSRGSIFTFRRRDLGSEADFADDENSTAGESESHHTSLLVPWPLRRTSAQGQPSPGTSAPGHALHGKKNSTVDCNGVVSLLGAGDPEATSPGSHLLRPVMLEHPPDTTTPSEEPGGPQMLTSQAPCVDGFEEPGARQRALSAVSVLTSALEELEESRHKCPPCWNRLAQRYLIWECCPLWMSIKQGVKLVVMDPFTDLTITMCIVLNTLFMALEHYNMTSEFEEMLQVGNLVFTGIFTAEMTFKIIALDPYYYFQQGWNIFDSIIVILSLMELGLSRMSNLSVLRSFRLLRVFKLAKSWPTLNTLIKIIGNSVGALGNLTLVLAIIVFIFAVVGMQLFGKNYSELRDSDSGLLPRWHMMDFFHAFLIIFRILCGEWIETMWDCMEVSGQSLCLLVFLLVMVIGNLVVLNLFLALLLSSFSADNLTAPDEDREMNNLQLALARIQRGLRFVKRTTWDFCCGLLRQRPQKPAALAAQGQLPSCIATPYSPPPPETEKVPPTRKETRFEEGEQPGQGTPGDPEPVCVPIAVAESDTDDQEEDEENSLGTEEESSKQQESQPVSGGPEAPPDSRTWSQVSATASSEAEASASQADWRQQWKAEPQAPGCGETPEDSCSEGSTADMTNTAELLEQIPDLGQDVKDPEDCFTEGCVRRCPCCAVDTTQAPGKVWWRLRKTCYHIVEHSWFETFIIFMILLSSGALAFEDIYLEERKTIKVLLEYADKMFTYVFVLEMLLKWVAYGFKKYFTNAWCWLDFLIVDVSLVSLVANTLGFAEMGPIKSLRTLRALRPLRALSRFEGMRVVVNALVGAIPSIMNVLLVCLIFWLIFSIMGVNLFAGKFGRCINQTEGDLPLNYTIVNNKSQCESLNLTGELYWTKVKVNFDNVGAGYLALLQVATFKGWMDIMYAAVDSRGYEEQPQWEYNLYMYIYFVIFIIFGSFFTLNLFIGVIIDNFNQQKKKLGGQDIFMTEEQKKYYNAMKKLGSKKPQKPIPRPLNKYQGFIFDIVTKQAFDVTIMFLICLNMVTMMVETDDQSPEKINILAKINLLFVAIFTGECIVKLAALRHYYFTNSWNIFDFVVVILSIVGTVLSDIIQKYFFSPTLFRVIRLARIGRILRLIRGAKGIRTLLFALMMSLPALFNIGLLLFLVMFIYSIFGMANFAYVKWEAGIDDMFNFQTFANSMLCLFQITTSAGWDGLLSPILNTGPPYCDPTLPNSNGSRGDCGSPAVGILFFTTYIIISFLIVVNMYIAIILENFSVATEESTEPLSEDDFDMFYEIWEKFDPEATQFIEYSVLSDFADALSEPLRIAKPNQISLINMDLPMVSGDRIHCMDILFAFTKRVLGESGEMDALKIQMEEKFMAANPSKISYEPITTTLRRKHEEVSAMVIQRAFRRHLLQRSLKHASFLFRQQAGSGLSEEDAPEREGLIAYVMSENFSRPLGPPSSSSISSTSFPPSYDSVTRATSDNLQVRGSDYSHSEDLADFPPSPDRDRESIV
T1 sequence (Q15858 whole entry): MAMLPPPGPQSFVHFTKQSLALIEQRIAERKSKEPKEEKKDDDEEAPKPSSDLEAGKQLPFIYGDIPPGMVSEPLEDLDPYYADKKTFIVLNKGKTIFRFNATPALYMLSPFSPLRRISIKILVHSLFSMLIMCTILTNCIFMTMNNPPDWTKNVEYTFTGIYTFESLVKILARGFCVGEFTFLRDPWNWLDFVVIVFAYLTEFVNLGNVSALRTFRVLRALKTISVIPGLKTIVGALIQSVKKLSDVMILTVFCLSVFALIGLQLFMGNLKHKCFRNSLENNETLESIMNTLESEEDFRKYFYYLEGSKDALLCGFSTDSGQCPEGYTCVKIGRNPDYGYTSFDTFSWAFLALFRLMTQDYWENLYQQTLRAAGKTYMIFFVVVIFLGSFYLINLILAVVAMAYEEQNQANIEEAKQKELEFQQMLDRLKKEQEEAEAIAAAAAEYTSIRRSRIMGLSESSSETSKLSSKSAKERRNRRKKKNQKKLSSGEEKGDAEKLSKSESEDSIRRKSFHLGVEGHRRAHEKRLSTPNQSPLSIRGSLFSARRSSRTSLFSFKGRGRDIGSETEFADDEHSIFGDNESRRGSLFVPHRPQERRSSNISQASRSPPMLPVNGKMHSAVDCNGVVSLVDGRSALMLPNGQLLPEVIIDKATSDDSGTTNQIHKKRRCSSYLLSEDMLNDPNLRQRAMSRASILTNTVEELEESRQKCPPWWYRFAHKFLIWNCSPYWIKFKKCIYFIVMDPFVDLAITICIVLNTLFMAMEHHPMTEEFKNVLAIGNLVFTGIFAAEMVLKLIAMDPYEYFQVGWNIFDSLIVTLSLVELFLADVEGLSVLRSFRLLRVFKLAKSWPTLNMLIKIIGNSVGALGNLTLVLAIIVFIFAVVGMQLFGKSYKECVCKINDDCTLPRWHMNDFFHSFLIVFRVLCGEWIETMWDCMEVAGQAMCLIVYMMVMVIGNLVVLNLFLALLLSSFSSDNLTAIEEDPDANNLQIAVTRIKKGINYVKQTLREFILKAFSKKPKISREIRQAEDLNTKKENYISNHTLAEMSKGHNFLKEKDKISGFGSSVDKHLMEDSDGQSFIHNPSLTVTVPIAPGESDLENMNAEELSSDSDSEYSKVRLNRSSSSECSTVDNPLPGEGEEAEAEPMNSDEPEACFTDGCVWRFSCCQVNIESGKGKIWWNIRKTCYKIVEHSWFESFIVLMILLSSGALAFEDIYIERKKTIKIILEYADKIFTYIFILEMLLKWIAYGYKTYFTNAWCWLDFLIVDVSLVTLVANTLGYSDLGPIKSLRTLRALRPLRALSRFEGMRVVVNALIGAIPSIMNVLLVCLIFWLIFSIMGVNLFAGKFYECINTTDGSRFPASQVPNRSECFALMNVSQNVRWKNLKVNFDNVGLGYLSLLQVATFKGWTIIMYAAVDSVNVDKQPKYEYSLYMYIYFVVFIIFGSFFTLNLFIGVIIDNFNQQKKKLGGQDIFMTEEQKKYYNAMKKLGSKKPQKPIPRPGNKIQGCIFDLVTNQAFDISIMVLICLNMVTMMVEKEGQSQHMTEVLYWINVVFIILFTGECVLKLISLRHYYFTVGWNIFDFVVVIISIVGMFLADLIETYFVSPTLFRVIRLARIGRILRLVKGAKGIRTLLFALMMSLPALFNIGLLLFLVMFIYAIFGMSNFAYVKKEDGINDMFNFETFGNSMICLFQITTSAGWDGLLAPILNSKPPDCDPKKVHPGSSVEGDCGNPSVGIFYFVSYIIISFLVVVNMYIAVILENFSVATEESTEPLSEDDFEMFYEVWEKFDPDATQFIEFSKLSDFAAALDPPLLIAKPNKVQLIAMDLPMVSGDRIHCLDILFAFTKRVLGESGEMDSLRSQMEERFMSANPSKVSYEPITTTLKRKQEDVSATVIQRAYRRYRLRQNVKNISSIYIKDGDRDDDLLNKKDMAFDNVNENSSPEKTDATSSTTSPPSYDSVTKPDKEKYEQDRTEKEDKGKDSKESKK

Structure (SMILES) | IC50 [1] [nM] | IC50 [2] [nM] | IC50 [3] [nM] | IC50 [4] [nM]
CC[C@H](C)[C@@H]1NC(=O)[C@@H]2CSSC[C@@H]3NC(=O)[C@H](Cc4c[nH]c5ccccc45)NC(=O)[C@H](CC(C)C)NC(=O)[C@H](CC(N)=O)NC(=O)[C@@H]4CCCN4C(=O)[C@H](CCCNC(=N)N)NC(=O)[C@H](CSSC[C@H](NC(=O)[C@@H](N)CC(=O)O)C(=O)N[C@@H](CC(C)C)C(=O)NCC(=O)N[C@@H](Cc4ccccc4)C(=O)N[C@@H](CCSC)C(=O)N[C@@H](CCCNC(=N)N)C(=O)N[C@@H](CCCCN)C(=O)N2)NC(=O)[C@H](CSSC[C@@H](C(=O)N[C@@H](CCCCN)C(=O)N[C@@H](Cc2ccc(O)cc2)C(=O)N[C@H](C(=O)N[C@@H](Cc2ccccc2)C(N)=O)C(C)C)NC(=O)[C@H](Cc2c[nH]c4ccccc24)NC(=O)[C@H](CCCCN)NC(=O)[C@H](Cc2cnc[nH]2)NC(=O)[C@H]([C@@H](C)O)NC(=O)[C@H](CCCNC(=N)N)NC(=O)[C@H](CO)NC3=O)NC(=O)[C@H](CCCCN)NC(=O)[C@H](CC(=O)O)NC(=O)[C@H](CC(N)=O)NC(=O)[C@H](CC(=O)O)NC(=O)[C@@H]2CCCN2C1=O (H-DCLGFMRKCIPDNDKCCRPNLWCSRTHKWCKYVF-NH2; disulfide 2-17, 9-23, 16-30) | 60 | > 5000 | 42 | 3200
CC[C@H](C)[C@@H]1NC(=O)[C@@H]2CSSC[C@@H]3NC(=O)[C@H](C(C)C)NC(=O)[C@H](CC(C)C)NC(=O)[C@H](CC(N)=O)NC(=O)[C@@H]4CCCN4C(=O)[C@H](Cc4ccccn4)NC(=O)[C@H](CSSC[C@H](NC(=O)[C@@H](N)CC(=O)O)C(=O)N[C@@H](CC(C)C)C(=O)NCC(=O)N[C@@H](Cc4ccccc4)C(=O)N[C@@H](CCSC)C(=O)N[C@@H](CCCNC(=N)N)C(=O)N[C@@H](CCCCN)C(=O)N2)NC(=O)[C@H](CSSC[C@@H](C(=O)N[C@@H](CCCCN)C(=O)N[C@@H](Cc2ccc(O)cc2)C(=O)N[C@H](C(=O)N[C@@H](Cc2ccccc2)C(N)=O)C(C)C)NC(=O)[C@H](Cc2c[nH]c4ccccc24)NC(=O)[C@H](CCCCN)NC(=O)[C@H](Cc2cnc[nH]2)NC(=O)[C@H]([C@@H](C)O)NC(=O)[C@H](CCCNC(=N)N)NC(=O)[C@H](CO)NC3=O)NC(=O)[C@H](CCCCN)NC(=O)[C@H](CC(=O)O)NC(=O)[C@H](CC(N)=O)NC(=O)[C@H](CC(=O)O)NC(=O)[C@@H]2CCCN2C1=O (H-DCLGFMRKCIPDNDKCC[2Pal]PNLVCSRTHKWCKYVF-NH2; disulfide 2-17, 9-23, 16-30) | 300 | > 5000 | 4 | 13100
CC[C@H](C)[C@@H]1NC(=O)[C@@H]2CSSC[C@@H]3NC(=O)[C@H](C(C)C)NC(=O)[C@H](CC(C)C)NC(=O)[C@H](CC(N)=O)NC(=O)[C@@H]4CCCN4C(=O)[C@H](CCCNC(N)=O)NC(=O)[C@H](CSSC[C@H](NC(=O)[C@@H](N)CC(=O)O)C(=O)N[C@@H](CC(C)C)C(=O)NCC(=O)N[C@@H](Cc4ccccc4)C(=O)N[C@@H](CCSC)C(=O)N[C@@H](CCCNC(=N)N)C(=O)N[C@@H](CCCCN)C(=O)N2)NC(=O)[C@H](CSSC[C@@H](C(=O)N[C@@H](CCCCN)C(=O)N[C@@H](Cc2ccc(O)cc2)C(=O)N[C@H](C(=O)N[C@@H](Cc2ccccc2)C(N)=O)C(C)C)NC(=O)[C@H](Cc2c[nH]c4ccccc24)NC(=O)[C@H](CCCCN)NC(=O)[C@H](Cc2cnc[nH]2)NC(=O)[C@H]([C@@H](C)O)NC(=O)[C@H](CCCNC(=N)N)NC(=O)[C@H](CO)NC3=O)NC(=O)[C@H](CCCCN)NC(=O)[C@H](CC(=O)O)NC(=O)[C@H](CC(N)=O)NC(=O)[C@H](CC(=O)O)NC(=O)[C@@H]2CCCN2C1=O | 180 | > 5000 | 1.9 | > 10000

From ChEMBL document CHEMBL3797186, “Single Residue Substitutions That Confer Voltage-Gated Sodium Ion Channel Subtype Selectivity in the NaV1.7 Inhibitory Peptide GpTx-1” (J Med Chem, 2016)
